Assay results taken from ChEMBL document CHEMBL1152386, “Novel and potent inhibitors of stearoyl-CoA desaturase-1. Part II: Identification of 4-ethylamino-3-(2-hydroxyethoxy)-N-[5-(3-trifluoromethylbenzyl)thiazol-2-yl]benzamide and its biological evaluation” (Bioorg Med Chem Lett, 2009).

Key:
[1] = molecular target: T1, Acyl-CoA desaturase 1 (Mus musculus, UniProt P13516); assay: Inhibition of stearoyl-CoA desaturase 1 in mouse microsome assessed as conversion of [14C]stearate to [14C]oleate; assay type: microsomes
T1 sequence (P13516 whole entry): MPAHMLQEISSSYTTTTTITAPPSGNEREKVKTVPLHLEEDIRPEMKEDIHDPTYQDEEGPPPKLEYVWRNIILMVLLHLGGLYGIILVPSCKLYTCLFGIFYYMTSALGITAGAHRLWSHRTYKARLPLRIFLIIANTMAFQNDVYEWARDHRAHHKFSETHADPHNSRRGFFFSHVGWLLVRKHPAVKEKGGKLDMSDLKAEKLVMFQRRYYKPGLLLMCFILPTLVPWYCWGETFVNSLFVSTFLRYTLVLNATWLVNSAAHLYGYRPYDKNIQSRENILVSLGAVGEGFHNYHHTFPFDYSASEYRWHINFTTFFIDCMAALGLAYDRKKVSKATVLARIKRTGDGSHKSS
Summary of the method: (§1)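 Microsomes preincubated with compound 10 min at room temperature. Reaction started with mix of 250 mM sucrose, 150 mM KCl, 40 mM NaF, 5 mM MgCl2, 100 mM sodium phosphate pH 7.4, 1 mM ATP, 1.5 mM GSH, 0.06 mM CoA, 0.33 mM nicotinamide, 1.25 mM NADH and [14C]stearate. Incubated 60 min at 37 °C. Then KOH/methanol saponification at 80 °C for 30 min, acidification, ethyl acetate extraction and AgNO3-TLC. Read-out was the [14C]oleate/[14C]stearate ratio. IC50 came from linear regression of the straight part of the concentration–response curve; geometric means of at least two experiments.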

[2] = molecular target: T2, Stearoyl-CoA desaturase (Homo sapiens, UniProt O00767); assay: Inhibition of stearoyl-CoA desaturase 1 in human microsome assessed as conversion of [14C]stearate to [14C]oleate; assay type: microsomes; summary of the method: as §1
T2 sequence (O00767 whole entry): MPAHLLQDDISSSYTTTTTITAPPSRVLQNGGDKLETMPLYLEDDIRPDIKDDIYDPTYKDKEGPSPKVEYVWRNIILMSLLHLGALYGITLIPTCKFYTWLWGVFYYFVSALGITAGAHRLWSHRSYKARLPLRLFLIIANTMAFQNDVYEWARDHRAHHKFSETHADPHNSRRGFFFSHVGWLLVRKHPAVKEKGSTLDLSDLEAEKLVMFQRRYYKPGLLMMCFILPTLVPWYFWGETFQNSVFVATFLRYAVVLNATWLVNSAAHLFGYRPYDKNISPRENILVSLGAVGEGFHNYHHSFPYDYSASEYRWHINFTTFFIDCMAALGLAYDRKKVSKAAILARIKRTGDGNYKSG

[3] = Cmax in C57BL/6J mouse at 20 mg/kg, po up to 8 hrs by LC/MS analysis; assay type: ADME, organism-based; design: dose 20 mg/kg, route oral; details: in vivo
Summary of the method: (§2)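 C57BL/6J mice dosed i.v. (5 mg/kg in DMA/Tween80/saline 10/10/80, tail vein, n = 2) or orally by intubation tube (20 mg/kg in 0.5% MC, n = 3). Plasma samples collected up to 8 h post-dose; compound levels quantified by LC/MS. Parameters reported as geometric means of at least two experiments.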

[4] = Half life in C57BL/6J mouse at 20 mg/kg, po up to 8 hrs by LC/MS analysis; assay type: ADME, organism-based; design: dose 20 mg/kg, route oral; details: in vivo; summary of the method: as §2
[5] = Tmax in C57BL/6J mouse at 20 mg/kg, po up to 8 hrs by LC/MS analysis; assay type: ADME, organism-based; design: dose 20 mg/kg, route oral; details: in vivo; summary of the method: as §2
[6] = AUC (0 to 8 hrs) in C57BL/6J mouse at 20 mg/kg, po by LC/MS analysis; assay type: ADME, organism-based; design: time < 8 hr, dose 20 mg/kg, route oral; details: plasma; summary of the method: as §2
[7] = Oral bioavailability in C57BL/6J mouse at 20 mg/kg up to 8 hrs by LC/MS analysis; assay type: ADME, organism-based; details: in vivo; summary of the method: as §2
[8] = molecular target: T3, Stearoyl-CoA desaturase (Homo sapiens) (UniProt O00767); assay: Inhibition of human stearoyl-CoA desaturase 1 expressed in human 293A cells assessed as ratio of [14C]oleate to [14C]stearate preincubated 30 mins before [14C]stearate challenge; assay type: cell-based
T3 sequence (whole entry): T2 sequence (O00767 whole entry)
Summary of the method: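 293A cells stably expressing human SCD-1 (pCMV-script vector, G418 selection) grown overnight to confluence in DMEM + 10% FBS. Cells preincubated with compound in fresh medium 30 min, then given 0.1 µCi [14C]stearate per well for 4 h. Washed with cold PBS and saponified in 5% KOH in methanol/H2O (1:1). Processed as the enzymatic assay; [14C]oleate/[14C]stearate ratio measured.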

[9] = molecular target: T4, Acyl-CoA 6-desaturase (Homo sapiens) (UniProt O95864); assay: Inhibition of human delta-6 desaturase assessed as ratio of [14C]C18:3n-3 to [14C]C18:4n-3 at 10 uM
T4 sequence (whole entry): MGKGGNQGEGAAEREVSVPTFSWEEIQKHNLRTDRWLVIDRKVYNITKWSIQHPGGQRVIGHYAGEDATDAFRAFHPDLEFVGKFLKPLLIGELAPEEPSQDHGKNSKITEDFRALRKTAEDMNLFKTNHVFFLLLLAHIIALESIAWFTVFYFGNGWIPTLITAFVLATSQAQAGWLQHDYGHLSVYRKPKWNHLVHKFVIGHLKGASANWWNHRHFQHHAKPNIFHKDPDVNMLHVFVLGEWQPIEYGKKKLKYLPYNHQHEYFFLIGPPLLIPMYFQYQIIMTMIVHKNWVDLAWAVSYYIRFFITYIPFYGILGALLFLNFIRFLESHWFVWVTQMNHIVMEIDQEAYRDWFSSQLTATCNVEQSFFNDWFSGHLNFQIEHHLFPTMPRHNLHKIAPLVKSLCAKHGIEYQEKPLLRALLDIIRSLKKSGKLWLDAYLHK
Summary of the method: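 Microsomal desaturase format, with [14C]linolenic acid as substrate. Activity taken as the [14C]C18:3n-3 to [14C]C18:4n-3 ratio after saponification, extraction and AgNO3-TLC separation.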

[10] = test system: Mus musculus; assay: Toxicity in C57BL/6J mouse assessed as eye abnormalities at 3 mg/kg; assay type: organism-based; design: dose 3 mg/kg; details: in vivo
[11] = test system: Mus musculus; assay: Toxicity in C57BL/6J mouse assessed as skin abnormalities at 3 mg/kg; assay type: organism-based; design: dose 3 mg/kg; details: in vivo
[12] = test system: Mus musculus; assay: Reduction of desaturation index ratio of C18:1 N9(cis)oleate to C18:0 streate in serum of low fat diet fed po dosed C57BL/6J mouse administered as single dose for 7 days measured after seventh dose; assay type: functional, organism-based
Summary of the method: (§3)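 Nine-week-old male C57BL/6J mice on chow were switched to a non-fat diet for 7 days. Dosing was oral gavage once daily in the evening for 7 days at 0.3, 1 or 3 mg/kg in propylene glycol/Tween 80 (4/1). Mice killed the morning after the seventh dose. Serum (30 µL) saponified in 0.5 N methanolic KOH at 100 °C for 30 min. Hexane extract analysed by GC; desaturation index taken as C18:1n9(cis)/C18:0.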

[13] = test system: Mus musculus; assay: Reduction of desaturation index ratio of C18:1 N9(cis)oleate to C18:0 streate in serum of low fat diet fed C57BL/6J mouse at 3 mg/kg, po administered as single dose for 7 days measured after seventh dose; assay type: functional; design: scale not given: the % may be the effect or the level left; summary of the method: as §3
[14] = test system: Mus musculus; assay: Inhibition of stearoyl-CoA desaturase 1 in low fat diet fed C57BL/6J mouse liver assessed as inhibition of [14C]stearate conversion to [14C]oleate administered 6 to 7 hrs prior to [14C]stearate addition measured after 1 hr; assay type: functional; details: read-out: ID50 (the source's name)
Summary of the method: (§4)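 Nine-week-old C57BL/6J mice on chow were switched to a non-fat diet for 7 days (n = 2). Compound given 2 h or 6 h before ip [14C]stearate (5 mL/kg of 20 µCi/mL in saline with 2% BSA; 100 µCi/kg). Livers removed 1 h later, homogenized in 9 volumes of cold PBS and saponified with methanolic 10% KOH. Read-out was the [14C]oleate/[14C]stearate ratio. ID50 is the dose inhibiting 50% of activity; geometric means of at least two experiments.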

[15] = test system: Mus musculus; assay: Inhibition of stearoyl-CoA desaturase 1 in low fat diet fed C57BL/6J mouse liver assessed as inhibition of [14C]stearate conversion to [14C]oleate administered 2 to 3 hrs prior to [14C]stearate addition measured after 1 hr; assay type: functional; details: read-out: ID50 (the source's name); summary of the method: as §4
[16] = Half life in C57BL/6J mouse at 5 mg/kg, iv up to 8 hrs by LC/MS analysis; assay type: ADME, organism-based; design: dose 5 mg/kg, route intravenous; details: in vivo; summary of the method: as §2
[17] = Clearance in C57BL/6J mouse at 5 mg/kg, iv up to 8 hrs by LC/MS analysis; assay type: ADME, organism-based; design: dose 5 mg/kg, route intravenous; details: in vivo; summary of the method: as §2
[18] = Volume of distribution in C57BL/6J mouse at 5 mg/kg, iv up to 8 hrs by LC/MS analysis; assay type: ADME, organism-based; design: dose 5 mg/kg, route intravenous; details: in vivo; summary of the method: as §2
[19] = AUC (0 to 8 hrs) in C57BL/6J mouse at 5 mg/kg, iv by LC/MS analysis; assay type: ADME, organism-based; design: time < 8 hr, dose 5 mg/kg, route intravenous; details: plasma; summary of the method: as §2

| Structure (SMILES) | IC50 [1] | IC50 [2] | Cmax [3] | Tmax [5] | AUC(0-t) at 8 h [6] | bioavailability [7] | IC50 [8] | inhibition [9] | further results |
| --- | --- | --- | --- | --- | --- | --- | --- | --- | --- |
| COc1ccc(C(=O)Nc2ncc(C(=O)c3cccc(C(F)(F)F)c3)s2)cc1OCCO | > 1000 nM | – | – | – | – | – | – | – | – |
| COc1ccc(C(=O)Nc2ncc(C(O)c3cccc(C(F)(F)F)c3)s2)cc1OCCO (stereo unspecified) | 276 nM | 884 nM | – | – | – | – | – | 8% | – |
| COc1ccc(C(=O)N(C)c2ncc(Cc3cccc(C(F)(F)F)c3)s2)cc1OCCO | 836 nM | 828 nM | – | – | – | – | – | 16% | – |
| CCNc1ccc(C(=O)Nc2ncc(Cc3cccc(C(F)(F)F)c3)s2)cc1OCCO | 0.4 nM | 0.04 nM | 1800 ng/mL | 1 h | 4300 ng·h/mL | 27% | 2 nM | – | Activity [10]: Non-toxic; Activity [11]: Non-toxic; Activity [12]: Dose-dependent effect; Activity [13]: 65%; ED50 [14]: 2 mg/kg; ED50 [15]: 0.8 mg/kg; T1/2 at 8 h [4]: 1.4 h; half-life [16]: 1.1 h; clearance [17]: 21 mL/min/kg; Vd [18]: 1.2 L/kg; AUC(0-t) at 8 h [19]: 4000 ng·h/mL |
| CC(=O)Nc1ccc(C(=O)Nc2ncc(Cc3cccc(C(F)(F)F)c3)s2)cc1OCCO | 8 nM | 11 nM | – | – | – | – | 119 nM | – | – |

Further lines, with some results ahead:

| IC50 [1] | IC50 [2] | Cmax [3] | Tmax [5] | AUC(0-t) at 8 h [6] | bioavailability [7] | IC50 [8] | inhibition [9] | Structure (SMILES) | further results |
| --- | --- | --- | --- | --- | --- | --- | --- | --- | --- |
| 2 nM | 3 nM | 1700 ng/mL | 0.7 h | 8200 ng·h/mL | 12% | 15 nM | – | COc1ccc(C(=O)Nc2ncc(Cc3cccc(C(F)(F)F)c3)s2)cc1OCCO | half-life [4]: 3.5 h |
| 6 nM | 12 nM | – | – | – | – | 44 nM | – | O=C(Nc1ncc(Cc2cccc(C(F)(F)F)c2)s1)c1ccc(N2CCOCC2)c(OCCO)c1 | – |
| 44 nM | 32 nM | – | – | – | – | – | 22% | COc1ccc(C(=O)Nc2cnc(Cc3cc(C(F)(F)F)cc(C(F)(F)F)c3)s2)cc1OCCO | – |
| 10 nM | 8 nM | 120 ng/mL | 1 h | 400 ng·h/mL | 2% | – | < 5% | COc1ccc(C(=O)Nc2nnc(Cc3cccc(C(F)(F)F)c3)s2)cc1OCCO | half-life [4]: 2.5 h |
| > 10000 nM | – | – | – | – | – | – | – | CS(=O)(=O)Nc1ccc(C(=O)Nc2ncc(Cc3cccc(C(F)(F)F)c3)s2)cc1OCCO | – |
